For one data set, the system named is MDA-MB-231. The data set can be described thus: Cytotoxicity against Stat3-activated human MDA-MB-231 cells assessed as growth inhibition at 20 ug/ml after 72 hrs by CyQuant assay. Format: functional, cell-based. In outline: (§1)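 Cells were seeded at 1000 per well and grown 24 h. They were then exposed to 20 μg/mL compound for 72 h. Viability was measured by the CyQuant assay following the kit instructions and expressed relative to DMSO-treated control cells.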

For the next data set, the system named is NIH3T3. The data set can be described thus: Cytotoxicity against mouse NIH/3T3 cells assessed as growth inhibition at 20 ug/ml after 72 hrs by CyQuant assay.
The test system of the next data set is U-251. As to the kind of experiment: Cytotoxicity against Stat3-activated human U251MG cells assessed as growth inhibition at 20 ug/ml after 72 hrs by CyQuant assay. Format: functional, cell-based. In outline:
as §1

Data set [1] is described as follows: Antioxidant activity assessed as DPPH free radical scavenging activity measured as decoloration of a MeOH solution after 10 mins by spectrophotometry. In kind it is physicochemical. In outline:
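Compounds were dissolved in MeOH at various concentrations and mixed with a methanolic DPPH solution. Mixtures were held 10 min in the dark, then remaining DPPH was read as absorbance at 517 nm. Scavenging was calculated against a blank of DPPH plus solvent, taken as 100%.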

Molecules are shown by their SMILES. In brackets after ≈: the same amount, converted by molar mass. Activity calls are given as the source filed them. The calls are words filed in the database; no cut-off is given here.

In the case of `COc1ccc(/C=C/C(=O)O[C@@H]2C[C@](C)(OC(C)=O)[C@H]3[C@H](O[C@@H]4O[C@H](CO)[C@@H](O)[C@H](O)[C@H]4O)OC=C(C(=O)O)[C@H]32)cc1`, the inhibition result with MDA-MB-231, in the data set with NIH3T3 and in the data set with U-251 was “inactive” each time.
Regarding `C[C@]1(O)C[C@@H](O)[C@@H]2C(C(=O)O)=CO[C@@H](O[C@@H]3O[C@H](COC=O)[C@@H](O)[C@H](O)[C@H]3O)[C@@H]21`, the inhibition result with MDA-MB-231, in the data set on NIH3T3 and with U-251 was “inactive” in each case.
For `C[C@]1(O)CC[C@@H]2C(C(=O)O)=CO[C@@H](O[C@@H]3O[C@H](CO)[C@@H](O)[C@H](O)[C@H]3O)[C@@H]21`, the inhibition entry in the data set on MDA-MB-231, in the data set with NIH3T3 and with U-251 was “inactive” each time.
As for `COC(=O)C1=CO[C@@H](O[C@@H]2O[C@H](CO)[C@@H](O)[C@H](O)[C@H]2O)[C@H]2[C@@H]1[C@H](OC(C)=O)C[C@]2(C)OC(C)=O`, the inhibition entry with MDA-MB-231, in the data set with NIH3T3 and in the data set on U-251 was “inactive” in each case.
The term IC50 denotes the point on the concentration scale where inhibition reaches its midpoint. `COC(=O)C1=CO[C@@H](O[C@@H]2O[C@H](CO)[C@@H](O)[C@H](O)[C@H]2O)[C@H]2[C@@H]1[C@H](O)C[C@]2(C)OC(C)=O` [BARLERIN]: the inhibition result in the data set on MDA-MB-231, in the data set with NIH3T3 and in the data set on U-251 was “inactive” in each case. In data set [1], the IC50 stood at 110.3 µg/mL (≈ 246 µM).
For `COC(=O)C1=CO[C@@H](O[C@@H]2O[C@H](CO)[C@@H](O)[C@H](O)[C@H]2O)[C@H]2[C@@H]1[C@H](O)C[C@]2(C)O` [SHANZHISIDE METHYL ESTER], the inhibition entry in the data set with MDA-MB-231, in the data set on NIH3T3 and in the data set with U-251 was “inactive” throughout. Besides, the IC50 in data set [1] stood at 97.5 µg/mL (≈ 240 µM).
With `C[C@]1(O)C[C@@H](OC=O)[C@@H]2C(C(=O)O)=CO[C@@H](O[C@@H]3O[C@H](CO)[C@@H](O)[C@H](O)[C@H]3O)[C@@H]21`, the inhibition result with MDA-MB-231, with NIH3T3 and in the data set on U-251 was “inactive” in each case.
With `COC(=O)C1=CO[C@@H](O[C@@H]2O[C@H](CO)[C@@H](O)[C@H](O)[C@H]2O)[C@@H]2[C@@](C)(OC(C)=O)CC[C@]12O`, the inhibition entry in the data set with MDA-MB-231, in the data set with NIH3T3 and in the data set on U-251 was “inactive” in each case.
As to `O=c1c(O)c(-c2ccc(O)c(O)c2)oc2cc(O)cc(O)c12` [QUERCETIN], the concentration for half-maximal inhibition (IC50) in data set [1] came to 9.52 µg/mL (≈ 31.5 µM).
With `COC(=O)C1=CO[C@@H](O[C@@H]2O[C@H](CO)[C@@H](O)[C@H](O)[C@H]2O)[C@H]2[C@@H]1[C@H](OC(C)=O)C[C@]2(C)O`, the inhibition entry in the data set on MDA-MB-231, with NIH3T3 and in the data set on U-251 was “inactive” in each case. Further, the IC50 in data set [1] came out at 286.4 µg/mL (≈ 639 µM).
Consider `O=C(O)c1cc(O)c(O)c(O)c1` [GALLIC ACID], for which the IC50 in data set [1] was 2.79 µg/mL (≈ 16.4 µM).
In the case of `COC(=O)C1=CO[C@@H](O[C@@H]2O[C@H](COC=O)[C@@H](O)[C@H](O)[C@H]2O)[C@H]2[C@@H]1[C@H](OC(C)=O)C[C@]2(C)OC(C)=O`, the inhibition result in the data set on MDA-MB-231, in the data set with NIH3T3 and with U-251 was “inactive” each time.
Regarding `COC(=O)C1=CO[C@@H](O[C@@H]2O[C@H](CO)[C@@H](O)[C@H](O)[C@H]2O)[C@H]2[C@@H]1[C@H](OC(=O)/C=C/c1ccc(O)cc1)C[C@]2(C)OC(C)=O`, the IC50 in data set [1] was found to be 486.5 µg/mL (≈ 818 µM).
Turning to `O=C1O[C@H]([C@@H](O)CO)C(O)=C1O` [ASCORBIC ACID], the IC50 in data set [1] was 7.63 µg/mL (≈ 43.3 µM).
For the molecule `C[C@]1(O)C[C@@H](O)[C@@H]2C(C(=O)O)=CO[C@@H](O[C@@H]3O[C@H](CO)[C@@H](O)[C@H](O)[C@H]3O)[C@@H]21` [SHANZHISIDE], the inhibition result in the data set with MDA-MB-231, in the data set on NIH3T3 and in the data set on U-251 was “inactive” each time. Further, the IC50 in data set [1] was 78.6 µg/mL (≈ 200 µM).
With `COc1ccc(/C=C\C(=O)O[C@@H]2C[C@](C)(OC(C)=O)[C@H]3[C@H](O[C@@H]4O[C@H](CO)[C@@H](O)[C@H](O)[C@H]4O)OC=C(C(=O)O)[C@H]32)cc1`, the inhibition entry in the data set with MDA-MB-231, in the data set on NIH3T3 and in the data set on U-251 was “inactive” throughout.
Regarding `CC(=O)O[C@@]1(C)C[C@@H](O)[C@@H]2C(C(=O)O)=CO[C@@H](O[C@@H]3O[C@H](CO)[C@@H](O)[C@H](O)[C@H]3O)[C@@H]21`, the inhibition result in the data set on MDA-MB-231, in the data set on NIH3T3 and in the data set on U-251 was “inactive” each time.
Take `COC(=O)C1=CO[C@@H](O[C@@H]2O[C@H](COC=O)[C@@H](O)[C@H](O)[C@H]2O)[C@H]2[C@@H]1[C@H](O)C[C@]2(C)OC(C)=O`: the inhibition result in the data set with MDA-MB-231, in the data set on NIH3T3 and in the data set with U-251 was “inactive” throughout.
